Results as given in paper PMC6648324 (ACS Omega, 2019).
Several values for one entry are separate records, joined by “and”; a condition that tells them apart may be missing. Equal values may be shown once. Read-outs that look alike come from different tables or passages of the source.

Legend:
[1] = Cyclic voltammetry in DMSO; type: physicochemical; settings: 200 mV s^–1
Outline: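 Flavone at ~2−2.5 mM in DMSO with 0.1 M n-Bu4NPF6 under Ar at 25 °C. Three-electrode cell: polished glassy carbon disk (0.07 cm2) working electrode, Pt wire counter, KCl(3 M)/Ag/AgCl reference (+210 mV vs NHE). Sweep rates 50 mV s−1 to 6 V s−1; peak potentials read at 200 mV s−1. E1/2 taken from the […] reduction wave.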

[2] = Spectrophotometric titrations with FeNTA at pH 7.4; type: physicochemical; settings: CH3OH/H2O (80/20 w/w), pH = 7.4 (HEPES), I = 0.1 M, 25.0(2) °C, nc = no complexation
Outline: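 FeNTA made fresh from Fe(III) and solid NTA (~1:1, slight NTA excess) with a few drops of HClO4, then brought to pH 7.4 with 0.1 M HEPES. Flavone (stock ~10−5 M range) in 0.1 M HEPES pH 7.4 CH3OH/H2O was titrated with FeNTA. UV-vis spectra recorded at 25.0(2) °C, l = 1 cm. Constants fitted with Specfit. Ternary complexes checked by negative-mode ESI-MS.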

[3] = CH3OH/H2O (80/20 w/w); I = 0.1 M (NEt4ClO4); 25.0(2) °C; [H^+] = 10^–2 M; cited from earlier work
[4] = cited from earlier work
[5] = UV–vis absorption spectrophotometric titrations versus pH; type: physicochemical; settings: CH3OH/H2O (80/20 w/w); I = 0.1 M (NEt4ClO4); T = 25.0(2) °C
Outline: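 Flavone at 10−5−10−4 M in CH3OH/H2O was acidified, then titrated with base over 2 < pH < 12, with full equilibration after each addition. Spectra taken through a quartz immersion probe (l = 1 cm). Specfit analysis gave the 6-OH protonation constants and the spectra of the protonated species.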

[6] = Diffusion-ordered spectroscopy NMR; type: physicochemical
[7] = Stability of the flavone toward oxidation during the kinetic measurements; type: physicochemical; settings: acidic conditions; CH3OH/H2O (80/20 w/w)

SMILES	E1/2 of the quasireversible signal (carbonyl) [1]	log K*L·FeNTA (3σ), stability constant of the ferric NTA complex [2]	log K*FFe, conditional stability constant of the ferric complex [3]	other results
O=c1cc(-c2ccccc2)oc2ccccc12 [F, 2-phenyl-chromone, reference compound]	−1.59 V/KCl(3 M)/Ag/AgCl			
COc1ccc(-c2cc(=O)c3c(O)c(OC)c(OC)cc3o2)cc1 [salvigenin, reference compound]		5.8(7)	5.8(2)	
O=c1cc(-c2ccc(O)cc2)oc2cc(O)cc(O)c12 [apigenin]			5.5(1)	
O=c1cc(-c2ccccc2)oc2cccc(O)c12 [5-OH-flavone]				pKa (5-OH) ([4]; CH3OH/water 1/1 w/w): 11.34; pKa (5-OH) ([4]; dioxane/water 1/1 w/w): 11.44
COc1ccc(-c2cc(=O)c3c(O)c(O)c(OC)cc3o2)cc1 [FOMe, ladanein]	−1.93 V/KCl(3 M)/Ag/AgCl	4.7(4)	6.0(3)	log K^h (±σ), protonation constant (6-OH group) [5]: 10.33(5); log K*L·FeNTA (3σ), stability constant of the ferric NTA complex ([2]; listed as FOMe/ladanein): 4.7(4) and 4.9(6); D0, diffusion coefficient [6]: 2.34 × 10^–6 cm^2 s^–1; stability of the free ligand in the absence of Fe(III) [7]: remained unaltered over a long period
